From ChEMBL document CHEMBL2412989, “Antiproliferative activity on human prostate carcinoma cell lines of new peptidomimetics containing the spiroazepinoindolinone scaffold” (Bioorg Med Chem, 2013)
Calls of active or inactive are those of the source. No cut-off for these calls is given here.

Legend:
[1] = biological target: T1, Growth hormone secretagogue receptor type 1 (Homo sapiens, UniProt Q92847); experiment: Induction of GHS-R1a-mediated ERK1/2 phosphorylation in human DU145 cells at 10^-9 to 10^-6 M after 10 mins by Western blot analysis; assay type: cell-based; details: DU-145
How it was run: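 DU145 cells serum-starved 16 h, then exposed to compound (10^-6 or 10^-9 M) for 10 min. Lysed in T-PER with protease inhibitors, protein by BCA. SDS-PAGE, nitrocellulose transfer, 5% milk/TBST block. Probed overnight at 4 °C with anti-pERK1/2 (1:150) and anti-ERK1/2 (1:1000), then peroxidase secondary 2 h RT. Mean ± SD of three independent experiments, one-way ANOVA.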

DU-145 [2] = experiment: Antiproliferative activity against human DU145 cells assessed as growth inhibition at 10^-9 M after 48 hrs by BrdU-incorporation assay relative to untreated cells in presence of GHS-R1a antagonist D-Lys-GHRP-6; assay type: functional, cell-based
How it was run: (§1)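 BrdU-incorporation proliferation assay in DU145 cells. Cells seeded at 5 × 10^4/well, 24 h, then switched to RPMI 1640/5% charcoal-stripped FBS containing compound together with GHS-R1a antagonist D-Lys3-GHRP-6 at 10^-6 M. BrdU pulse 4 h before end. Eu-anti-BrdU time-resolved fluorescence, blank from cell-free wells. Mean of ≥3 experiments in 8 replicates, relative to untreated cells.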

DU-145 [3] = experiment: Antiproliferative activity against human DU145 cells assessed as growth inhibition at 10^-6 M after 48 hrs by BrdU-incorporation assay relative to untreated cells in presence of GHS-R1a antagonist D-Lys-GHRP-6; assay type: functional, cell-based; how it was run: as §1
DU-145 [4] = experiment: Antiproliferative activity against human DU145 cells assessed as growth inhibition at 10^-9 M after 48 hrs by BrdU-incorporation assay relative to untreated cells; assay type: functional; details: DU-145, 48 h, read-out: GI
How it was run: (§2)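 DU145 prostate carcinoma cells (ATCC) kept in RPMI 1640/5% FBS. 5 × 10^4 cells/well seeded, 24 h at 37 °C, 5% CO2. Medium then replaced by RPMI 1640/5% charcoal-stripped FBS with compound. BrdU added 4 h before end of incubation. Fixed cells probed with Eu-conjugated anti-BrdU (0.5 µg/mL), time-resolved fluorescence read. Cell-free wells used as blank. Mean of ≥3 experiments, 8 replicates each, expressed vs untreated cells.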

DU-145 [5] = experiment: Antiproliferative activity against human DU145 cells assessed as growth inhibition at 10^-6 M after 48 hrs by BrdU-incorporation assay relative to untreated cells; assay type: functional; details: DU-145, 48 h, read-out: GI; how it was run: as §2
[6] = Agonist activity at GHS-R1a in rat pituitary cells; assay type: cell-based; details: Pituitary gland cell
[7] = biological target: T1, Growth hormone secretagogue receptor type 1; experiment: Induction of GHS-R1a-mediated ERK1/2 phosphorylation in human DU145 cells at 10^-6 M after 10 mins by Western blot analysis in presence of D-Lys-GHRP-6; assay type: cell-based; details: DU-145
How it was run: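 Western blot of ERK1/2 phosphorylation in 16 h serum-starved DU145 cells. Cells pretreated 1 h with 10^-6 M D-Lys3-GHRP-6, then exposed 10 min to compound. pERK1/2 (1:150) and total ERK1/2 (1:1000) antibodies, overnight 4 °C, peroxidase secondary. Mean ± SD, three independent experiments, one-way ANOVA.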

[8] = biological target: T1, Growth hormone secretagogue receptor type 1; experiment: Agonist activity at GHS-R1a (unknown origin)

T1 sequence (Q92847 whole entry): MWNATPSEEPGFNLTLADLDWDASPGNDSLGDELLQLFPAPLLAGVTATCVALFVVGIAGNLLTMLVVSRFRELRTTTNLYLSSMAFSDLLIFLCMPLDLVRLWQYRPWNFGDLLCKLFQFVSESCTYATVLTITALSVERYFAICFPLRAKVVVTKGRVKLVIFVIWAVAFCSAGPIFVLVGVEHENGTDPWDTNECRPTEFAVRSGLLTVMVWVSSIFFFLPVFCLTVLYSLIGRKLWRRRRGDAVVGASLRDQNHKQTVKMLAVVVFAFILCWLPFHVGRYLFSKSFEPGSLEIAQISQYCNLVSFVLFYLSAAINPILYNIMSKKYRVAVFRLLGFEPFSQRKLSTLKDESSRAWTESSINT

| Structure (SMILES) | inhibition of growth at 0.001 µM (DU-145 [4]) [%] | inhibition of growth at 1 µM (DU-145 [5]) [%] | also measured |
| --- | --- | --- | --- |
| CCCCCCCC(=O)OC[C@H](NC(=O)CNC(=O)[C@@H](N)CCCNC(=N)N)C(=O)N[C@@H](CO)C(=O)N[C@@H](Cc1ccccc1)C(=O)N[C@@H](CC(C)C)C(=O)N[C@@H](CO)C(=O)N1CCC[C@H]1C(=O)N[C@@H](CCC(=O)O)C(=O)N[C@@H](Cc1cnc[nH]1)C(=O)N[C@@H](CCC(N)=O)C(=O)N[C@@H](CCCCN)C(=O)N[C@@H](C)C(=O)N[C@@H](CCC(N)=O)C(=O)N[C@@H](CCC(N)=O)C(=O)N[C@@H](CCCNC(=N)N)C(=O)N[C@@H](CCCCN)C(=O)N[C@@H](CCC(=O)O)C(=O)N[C@@H](CO)C(=O)N[C@@H](CCCCN)C(=O)N[C@@H](CCCCN)C(=O)N1CCC[C@H]1C(=O)N1CCC[C@H]1C(=O)N[C@@H](C)C(=O)N[C@@H](CCCCN)C(=O)N[C@@H](CC(C)C)C(=O)N[C@@H](CCC(N)=O)C(=O)N1CCC[C@H]1C(=O)O [GHRELIN] | -38 | -25 | Activity [1]: Active; growth inhibition (GI) (DU-145 [2]): inactive; growth inhibition (GI) (DU-145 [3]): inactive |
| CC(C)(N)C(=O)N[C@H](COCc1ccccc1)C(=O)N1CCC2(CC1)CN(S(C)(=O)=O)c1ccccc12 [IBUTAMOREN] |  |  | EC50 [6]: 1.3 nM |
| CC(C)(N)C(=O)N[C@H](Cc1c[nH]c2ccccc12)C(=O)N1CCC[C@@]2(CC1)C(=O)Nc1ccccc12 | -4.8 | -5.5 |  |
| CC(C)(N)C(=O)N[C@@H](Cc1c[nH]c2ccccc12)C(=O)N1CCC[C@@]2(CC1)C(=O)Nc1ccccc12 | -20 | -27 | Activity [7]: inactive; Activity [1]: Active; growth inhibition (GI) (DU-145 [2]): inactive; growth inhibition (GI) (DU-145 [3]): inactive |
| CC(=O)NC(C)(C)C(=O)N[C@@H](Cc1c[nH]c2ccccc12)C(=O)N1CCC[C@@]2(CC1)C(=O)Nc1ccccc12 | 1.2 | 2.1 |  |
| CC(C)(N)C(=O)N[C@H](Cc1c[nH]c2ccccc12)C(=O)N1CCC2(CC1)C[C@H](O)c1ccccc12 |  |  | EC50 [8]: 0.6 nM |
| CC(C)(N)C(=O)N[C@@H](Cc1c[nH]c2ccccc12)C(=O)N1CCC[C@]2(CC1)C(=O)Nc1ccccc12 | -10 | -15 |  |
| CC(C)(N)C(=O)N[C@H](Cc1c[nH]c2ccccc12)C(=O)N1CCC[C@]2(CC1)C(=O)Nc1ccccc12 | -2.4 | 9.7 |  |
